From ChEMBL document CHEMBL4177768, “Synthesis and Biological Evaluation of Derivatives of Indoline as Highly Potent Antioxidant and Anti-inflammatory Agents” (J Med Chem, 2018)
The source made the active and inactive calls. The calls are words filed in the database; no cut-off is given here.

Experiments:
RAW264.7 [1] = experiment: Cytoprotective activity against H2O2-induced oxidative stress in mouse RAW264.7 cells assessed as decrease in caspase-3 activity at 1 pM incubated for 4 hrs prior to H2O2 addition measured after 90 mins by caspase-GloR reagent-based luminescence assay relative to control; assay type: functional
Outline: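 RAW 264.7 macrophages were pretreated with compound (1 pM or 1 nM) 4 h before H2O2 100 µM. Medium was replaced with fresh DMEM after 90 min and plates were incubated overnight. Caspase-Glo 3/7 reagent was added and luminescence read after 30 min at room temperature. Mean ± SD, 4-6 replicates.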

RAW264.7 [2] = experiment: Antiinflammatory activity in mouse RAW264.7 cells assessed as reduction in LPS-induced nitric oxide production at 1 pM to 100 nM incubated for 2 hrs prior to LPS challenge measured after 24 hrs by Griess assay; assay type: functional, cell-based
Outline: (§1)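 RAW 264.7 macrophages were plated at 1×10^5 per well, grown overnight and washed with PBS. Compounds in water (final 1 pM-100 nM, medium with 2% FCS) were added 2 h at 37 °C before E. coli 0111:B4 LPS, 2.5 µg/mL. TNF-α was sampled at 8 h; IL-6 and nitrite (Griess) at 24 h. ELISA was used for cytokines. Values are % of the LPS + medium value in each experiment. Budesonide was the reference. 2-3 experiments, 6 wells per concentration.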

RAW264.7 [3] = experiment: Antiinflammatory activity in mouse RAW264.7 cells assessed as reduction in LPS-induced TNF-alpha production at 1 pM to 100 nM incubated for 2 hrs prior to LPS challenge measured after 8 hrs by ELISA; assay type: functional, cell-based; outline: as §1
RAW264.7 [4] = experiment: Cytoprotective activity against H2O2-induced oxidative stress in mouse RAW264.7 cells assessed as cell viability at 100 nM incubated for 2 hrs prior to H2O2 addition measured after 24 hrs by MTT assay (reference value: 68 to 72.8%); assay type: functional; conditions: read-out: Activity
RAW264.7 [5] = experiment: Antiinflammatory activity in mouse RAW264.7 cells assessed as reduction in LPS-induced IL6 production at 1 pM to 100 nM incubated for 2 hrs prior to LPS challenge measured after 24 hrs by ELISA; assay type: functional, cell-based; outline: as §1
RAW264.7 [6] = experiment: Cytoprotective activity against H2O2-induced oxidative stress in mouse RAW264.7 cells assessed as cell viability at 1 pM incubated for 2 hrs prior to H2O2 addition measured after 24 hrs by MTT assay (reference value: 68 to 72.8%); assay type: functional; conditions: read-out: Activity
[7] = Cytotoxicity against mouse RAW264.7 cells assessed as cell viability at 10^-8 M after 24 hrs by MTT assay relative to control; assay type: cell-based; conditions: read-out: Activity
Outline: (§2)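 RAW 264.7 cells, seeded at 1×10^4 cells/mL and incubated 24 h, were exposed to compound from 1 pM to 100 nM. Viability was read by MTT (final 0.5 mg/mL, 1 h at 37 °C), with formazan dissolved in DMSO and OD at 570 nm. Results are compared with medium-only cells.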

[8] = Cytotoxicity against mouse RAW264.7 cells assessed as cell viability at 10^-7 M after 24 hrs by MTT assay relative to control; assay type: cell-based; conditions: read-out: Activity; outline: as §2
[9] = Cytotoxicity against mouse RAW264.7 cells assessed as cell viability at 10^-9 M after 24 hrs by MTT assay relative to control; assay type: cell-based; conditions: read-out: Activity; outline: as §2
[10] = Cytotoxicity against mouse RAW264.7 cells assessed as cell viability at 10^-11 M after 24 hrs by MTT assay relative to control; assay type: cell-based; conditions: read-out: Activity; outline: as §2
[11] = Cytotoxicity against mouse RAW264.7 cells assessed as cell viability at 10^-10 M after 24 hrs by MTT assay relative to control; assay type: cell-based; conditions: read-out: Activity; outline: as §2
[12] = Cytotoxicity against mouse RAW264.7 cells assessed as cell viability at 10^-12 M after 24 hrs by MTT assay relative to control; assay type: cell-based; conditions: read-out: Activity; outline: as §2
RAW264.7 [13] = experiment: Antiinflammatory activity in mouse RAW264.7 cells assessed as reduction in LPS-induced TNF-alpha production at 1 nM incubated for 2 hrs prior to LPS challenge measured after 8 hrs by ELISA; assay type: functional; set-up: scale not given: the % may be the effect or the level left; outline: as §1
RAW264.7 [14] = experiment: Antiinflammatory activity in mouse RAW264.7 cells assessed as reduction in LPS-induced IL-6 production at 1 nM incubated for 2 hrs prior to LPS challenge measured after 24 hrs by ELISA; assay type: functional; set-up: scale not given: the % may be the effect or the level left; outline: as §1
RAW264.7 [15] = experiment: Antiinflammatory activity in mouse RAW264.7 cells assessed as reduction in LPS-induced nitric oxide production at 1 nM incubated for 2 hrs prior to LPS challenge measured after 24 hrs by Griess assay; assay type: functional; set-up: scale not given: the % may be the effect or the level left; outline: as §1
RAW264.7 [16] = experiment: Cytoprotective activity against H2O2-induced oxidative stress in mouse RAW264.7 cells assessed as cell viability at 10 nM incubated for 2 hrs prior to H2O2 addition measured after 24 hrs by MTT assay (reference value: 68 to 72.8%); assay type: functional; conditions: read-out: Activity
RAW264.7 [17] = experiment: Cytoprotective activity against H2O2-induced oxidative stress in mouse RAW264.7 cells assessed as decrease in LDH release at 1 pM incubated for 2 hrs prior to H2O2 addition by colorimetric assay relative to control; assay type: functional; set-up: scale not given: the % may be the effect or the level left
Outline: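 RAW 264.7 cells were seeded and pretreated with compound before H2O2 100 µM, in serum-free medium. Collected medium was centrifuged and incubated with reaction mix 30 min at room temperature. LDH was measured as NADH formation by colorimetric read at 490 nm. n = 8-10 replicates per concentration.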

RAW264.7 [18] = experiment: Cytoprotective activity against H2O2-induced oxidative stress in mouse RAW264.7 cells assessed as decrease in LDH release at 1 pM incubated for 2 hrs prior to H2O2 addition by colorimetric assay relative to control; set-up: scale not given: the % may be the effect or the level left
RAW264.7 [19] = experiment: Antiinflammatory activity in mouse RAW264.7 cells assessed as reduction in LPS-induced TNF-alpha production at 100 pM to 100 nM incubated for 2 hrs prior to LPS challenge measured after 8 hrs by ELISA; assay type: functional, cell-based; outline: as §1
RAW264.7 [20] = experiment: Antiinflammatory activity in mouse RAW264.7 cells assessed as reduction in LPS-induced IL-6 production at 100 pM to 100 nM incubated for 2 hrs prior to LPS challenge measured after 24 hrs by ELISA; assay type: functional, cell-based; outline: as §1
Mus musculus [21] = experiment: Antiinflammatory activity in Balb/C mouse assessed as reduction in LPS-induced IL6 production in plasma at 1 umol/kg, sc administered LPS 15 mins post compound treatment measured after 4 hrs by ELISA; assay type: functional, organism-based
Outline: (§3)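 Male Balb/C mice, 7-8 weeks old, given compound sc (0.1, 1 or 10 µmoles/kg) or saline. LPS 10 mg/kg was given ip 15 min later, and mice were killed 4 h after that. Spleens were homogenized in PBS with protease inhibitor and centrifuged at 14,000 g, 4 °C. Cytokines in plasma and tissue supernatants were measured by ELISA, with protein by BCA. Dexamethasone 5.6 µmoles/kg was the reference. n = 8-10 mice per treatment.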

Mus musculus [22] = experiment: Antiinflammatory activity in Balb/C mouse assessed as reduction in LPS-induced TNF-alpha production in plasma at 1 umol/kg, sc administered LPS 15 mins post compound treatment measured after 4 hrs by ELISA; assay type: functional, organism-based; outline: as §3
Mus musculus [23] = experiment: Antiinflammatory activity in Balb/C mouse assessed as reduction in LPS-induced IL6 production in liver at 0.1 to 10 umol/kg, sc administered LPS 15 mins post compound treatment measured after 4 hrs by ELISA; assay type: functional, organism-based
Mus musculus [24] = experiment: Antiinflammatory activity in Balb/C mouse assessed as reduction in LPS-induced IL6 production in brain at 0.1 to 10 umol/kg, sc administered LPS 15 mins post compound treatment measured after 4 hrs by ELISA; assay type: functional, organism-based
RAW264.7 [25] = experiment: Antiinflammatory activity in mouse RAW264.7 cells assessed as reduction in LPS-induced TNF-alpha production at 100 pM incubated for 2 hrs prior to LPS challenge measured after 8 hrs by ELISA; assay type: functional; set-up: scale not given: the % may be the effect or the level left; outline: as §1
RAW264.7 [26] = experiment: Antiinflammatory activity in mouse RAW264.7 cells assessed as reduction in LPS-induced IL-6 production at 100 pM incubated for 2 hrs prior to LPS challenge measured after 24 hrs by ELISA; assay type: functional; set-up: scale not given: the % may be the effect or the level left; outline: as §1
RAW264.7 [27] = experiment: Antiinflammatory activity in mouse RAW264.7 cells assessed as reduction in LPS-induced nitric oxide production at 100 pM incubated for 2 hrs prior to LPS challenge measured after 24 hrs by Griess assay; assay type: functional; set-up: scale not given: the % may be the effect or the level left; outline: as §1
Mus musculus [28] = experiment: Antiinflammatory activity in Balb/C mouse assessed as reduction in LPS-induced TNF-alpha production in spleen at 1 umol/kg, sc administered LPS 15 mins post compound treatment measured after 4 hrs by ELISA; assay type: functional, organism-based; outline: as §3
Mus musculus [29] = experiment: Antiinflammatory activity in Balb/C mouse assessed as reduction in LPS-induced IL6 production in spleen at 1 umol/kg, sc administered LPS 15 mins post compound treatment measured after 4 hrs by ELISA; assay type: functional, organism-based; outline: as §3

Compound: Cc1ccc(S(C)(=O)=O)cc1.Cc1ccc(S(C)(=O)=O)cc1.NCCCN1CCc2cccc(OCc3ccccc3)c21
- Activity (RAW264.7 [1]): inactive
- Activity (RAW264.7 [2]): Dose-dependent effect
- Activity (RAW264.7 [3]): Dose-dependent effect
- viability at 0.1 µM (RAW264.7 [4]): 79.3%

Compound: CC(C)NC(=O)CCN1CCc2cc(Cl)ccc21
- Activity (RAW264.7 [2]): inactive
- Activity (RAW264.7 [3]): inactive
- Activity (RAW264.7 [5]): inactive
- viability at 1 pM (RAW264.7 [6]): 95.7%
- viability at 24 h, 0.01 µM [7]: 104%
- viability at 24 h, 0.1 µM [8]: 103%
- viability at 24 h, 0.001 µM [9]: 97.9%
- viability at 24 h, 1e-05 µM [10]: 96.3%
- viability at 24 h, 0.0001 µM [11]: 98.2%
- viability at 24 h, 1e-06 µM [12]: 95.6%

Compound: COc1ccc2c(c1)CCN2CCCNC(C)C.Cl.Cl
- Activity (RAW264.7 [13]): 50%
- Activity (RAW264.7 [2]): Dose-dependent effect
- Activity (RAW264.7 [3]): Dose-dependent effect
- Activity (RAW264.7 [14]): 50%
- Activity (RAW264.7 [15]): 50%
- viability at 0.01 µM (RAW264.7 [16]): 87.1%

Compound: COC(=O)CCN1CCc2cc(OC)ccc21.Cl
- Activity (RAW264.7 [1]): 60%
- Activity (RAW264.7 [2]): Active
- Activity (RAW264.7 [17]): 16%
- viability at 1 pM (RAW264.7 [6]): 91%
- Activity (RAW264.7 [18]): 16%

Compound: CCCC1O[C@@H]2C[C@H]3[C@@H]4CCC5=CC(=O)C=C[C@]5(C)[C@H]4[C@@H](O)C[C@]3(C)[C@]2(C(=O)CO)O1 (stereo partly specified)
- Activity (RAW264.7 [2]): Active
- Activity (RAW264.7 [19]): Active
- Activity (RAW264.7 [20]): Active

Compound: COc1ccc2c(c1)CCN2CCCO.Cl
- Activity (Mus musculus [21]): Active
- Activity (Mus musculus [22]): Active
- Activity (Mus musculus [23]): Active
- Activity (Mus musculus [24]): Active
- Activity (RAW264.7 [2]): Active
- Activity (RAW264.7 [3]): Active
- Activity (RAW264.7 [5]): Active
- Activity (RAW264.7 [25]): 50%
- Activity (RAW264.7 [26]): 50%
- Activity (RAW264.7 [27]): 50%
- viability at 1 pM (RAW264.7 [6]): 95.6%
- viability at 24 h, 0.01 µM [7]: 91.4%
- viability at 24 h, 0.1 µM [8]: 91.9%
- viability at 24 h, 0.001 µM [9]: 95.3%
- viability at 24 h, 1e-05 µM [10]: 93.4%
- viability at 24 h, 0.0001 µM [11]: 93.9%
- viability at 24 h, 1e-06 µM [12]: 91.9%
- Activity (Mus musculus [28]): Active
- Activity (Mus musculus [29]): Active

Compound: COC(=O)CCN1CCc2ccc(C)cc21
- Activity (RAW264.7 [2]): inactive
- Activity (RAW264.7 [3]): inactive
- Activity (RAW264.7 [5]): inactive
- viability at 0.01 µM (RAW264.7 [16]): 87.2%
